Laboratory results as given in ChEMBL document CHEMBL1138222, “9-Benzylidene-naphtho[2,3-b]thiophen-4-ones as novel antimicrotubule agents-synthesis, antiproliferative activity, and inhibition of tubulin polymerization” (J Med Chem, 2006).
Active and inactive are the calls of the source. No cut-off for these calls is given here.

Key:
[1] = Cell cycle arrest in KB/HeLa cells by accumulation at S phase at 31.6 nM; format: functional, cell-based; conditions: Homo sapiens
Outline: (§1)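 Subconfluent KB/HeLa cells were treated with a concentration series for 24 h at 37 °C, then detached and fixed in 70% ethanol. DNA was stained with propidium iodide alongside RNase digestion and measured by flow cytometry. Phase fractions came from cell-cycle modelling software, and IC50 from nonlinear regression.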

[2] = Cell cycle arrest in KB/HeLa cells by accumulation at S phase at 100 nM; format: functional, cell-based; conditions: Homo sapiens; outline: as §1
[3] = Cell cycle arrest in KB/HeLa cells by accumulation at S phase at 316 nM; format: functional, cell-based; conditions: Homo sapiens; outline: as §1
[4] = Cell cycle arrest in KB/HeLa cells by accumulation at G2/M phase at 0.1 nM; format: functional, cell-based; conditions: Homo sapiens; outline: as §1
[5] = Cell cycle arrest in KB/HeLa cells by accumulation at G2/M phase at 0.3 nM; format: functional, cell-based; conditions: Homo sapiens; outline: as §1
[6] = Cell cycle arrest in KB/HeLa cells by accumulation at G2/M phase at 1 nM; format: functional, cell-based; conditions: Homo sapiens; outline: as §1
[7] = Cell cycle arrest in KB/HeLa cells by accumulation at G2/M phase at 3.16 nM; format: functional, cell-based; conditions: Homo sapiens
[8] = Cell cycle arrest in KB/HeLa cells by accumulation at G2/M phase at 10 nM; format: functional, cell-based; conditions: Homo sapiens; outline: as §1
[9] = Cell cycle arrest in KB/HeLa cells by accumulation at G2/M phase at 31.6 nM; format: functional, cell-based; conditions: Homo sapiens; outline: as §1
[10] = Cell cycle arrest in KB/HeLa cells by accumulation at G2/M phase at 100 nM; format: functional, cell-based; conditions: Homo sapiens; outline: as §1
[11] = Cell cycle arrest in KB/HeLa cells by accumulation at G2/M phase at 316 nM; format: functional, cell-based; conditions: Homo sapiens; outline: as §1
[12] = Cell cycle arrest in KB/HeLa cells by accumulation at G1 phase at 0.1 nM; format: functional, cell-based; conditions: Homo sapiens; outline: as §1
[13] = Cell cycle arrest in KB/HeLa cells by accumulation at G1 phase at 0.3 nM; format: functional, cell-based; conditions: Homo sapiens; outline: as §1
[14] = Cell cycle arrest in KB/HeLa cells by accumulation at G1 phase at 1 nM; format: functional, cell-based; conditions: Homo sapiens; outline: as §1
[15] = Cell cycle arrest in KB/HeLa cells by accumulation at G1 phase at 3.16 nM; format: functional, cell-based; conditions: Homo sapiens; outline: as §1
[16] = Cell cycle arrest in KB/HeLa cells by accumulation at G1 phase at 10 nM; format: functional, cell-based; conditions: Homo sapiens; outline: as §1
[17] = Cell cycle arrest in KB/HeLa cells by accumulation at G1 phase at 31.6 nM; format: functional, cell-based; conditions: Homo sapiens; outline: as §1
[18] = Cell cycle arrest in KB/HeLa cells by accumulation at G1 phase at 100 nM; format: functional, cell-based; conditions: Homo sapiens; outline: as §1
[19] = Cell cycle arrest in KB/HeLa cells by accumulation at G1 phase at 316 nM; format: functional, cell-based; conditions: Homo sapiens; outline: as §1
K562 [20] = assay: Antiproliferative activity against human K562 cell line; format: functional, cell-based
[21] = Cell cycle arrest in KB/HeLa cells by accumulation at G2/M phase; format: functional, cell-based; conditions: Homo sapiens; outline: as §1
K562 [22] = assay: Cell cycle arrest in K562 cells by accumulation at G2/M phase at 0.03 uM; format: functional, Homo sapiens
Outline: (§2)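 K562 leukaemia cells were exposed to compound for 24 h at 37 °C, pelleted, and washed in PBS. They were fixed in ice-cold 70% ethanol for 30 min at 4 °C. Staining was 30 min in the dark with propidium iodide (0.2 mg/mL) plus RNase (2 mg/mL) in PBS. DNA content was measured by flow cytometry with 488 nm argon laser excitation.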

K562 [23] = assay: Cell cycle arrest in K562 cells by accumulation at G2/M phase at 0.06 uM; format: functional, Homo sapiens; outline: as §2
K562 [24] = assay: Cell cycle arrest in K562 cells by accumulation at G2/M phase at 0.1 uM; format: functional, Homo sapiens; outline: as §2
Tubulin (Homo sapiens) [25] = target: T1, Tubulin (Homo sapiens) (UniProt P68371+Q9H4B7+P0DPH7+P68366+Q13509+Q71U36+P04350+Q3ZCM7+P07437+P68363+Q9BQE3+Q6PEY2+Q13885+Q9BVA1+Q9BUF5); assay: Displacement of [3H]colchicine from tubulin by SPA assay; format: protein-complex assay
Tubulin (Homo sapiens) [26] = target: T1, Tubulin (Homo sapiens); assay: Displacement of [3H]paclitaxel from tubulin by SPA assay; format: protein-complex assay
P388 [27] = assay: Inhibition of P388 cells growth subcutaneously implanted in CD2F1 mouse at 25 mg/kg, ip after 7 days; format: functional, organism-based; set-up: dose 25 mg/kg
Outline: (§3)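 Female CD2F1 mice aged 5-6 weeks received ~1 mm3 P388 tumour fragments subcutaneously on day 0. Dosing was intraperitoneal at 0.1 mL/10 g on days 5, 12 and 19, at 100, 50 or 25 mg/kg; controls received DMSO vehicle. Body weight and subcutaneous tumour growth were recorded three times per week.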

P388 [28] = assay: Inhibition of P388 cells growth subcutaneously implanted in CD2F1 mouse at 50 mg/kg, ip between 9 to 14 days; format: functional, organism-based; set-up: dose 50 mg/kg; outline: as §3
Tubulin = Tubulin (Sus scrofa, UniProt P02554+P02550); assay: Inhibition of tubulin polymerization in porcine brain
[29] = Antiproliferative activity against KB/HeLa cells by XTT assay after 48 hrs; format: functional, cell-based; conditions: Homo sapiens
Outline: (§4)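 Tumour cell lines were seeded at 1 × 10^3 to 8 × 10^4 cells/well for logarithmic growth and exposed to a concentration series for 48 h. Proliferation was read as cellular metabolic activity by XTT. IC50 came from dose-response curves by nonlinear regression, with at least two replicates.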

SK-OV-3 = assay: Antiproliferative activity against SKOV3 cells by XTT assay after 48 hrs; format: functional, cell-based; conditions: Homo sapiens, SK-OV-3, 48 h; outline: as §4
SF-268 = assay: Antiproliferative activity against SF268 cells by XTT assay after 48 hrs; format: functional, cell-based; conditions: Homo sapiens, SF-268, 48 h; outline: as §4
NCI-H460 = assay: Antiproliferative activity against NCI-H460 cells by XTT assay after 48 hrs; format: functional, cell-based; conditions: Homo sapiens, NCI-H460, 48 h; outline: as §4
RKO [30] = assay: Antiproliferative activity against RKO cells with ectopic-induced p27kip1-expression by XTT assay after 48 hrs; format: functional, cell-based; conditions: Homo sapiens
Outline: (§5)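 RKO colon adenocarcinoma cells carry an ecdysone-inducible p27kip1 vector. On day 1 they were plated with 3 µM ponasterone A (induced, 2 × 10^4 cells/well) or without it (not induced, 6 × 10^3 cells/well) and held 24 h at 37 °C. Compound or DMSO control was then added for 48 h at 37 °C, followed by a standard XTT read-out.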

RKO [31] = assay: Antiproliferative activity against RKO cells by XTT assay after 48 hrs; format: functional, cell-based; conditions: Homo sapiens; outline: as §5
MDR = assay: Antiproliferative activity against LT12 MDR cells by XTT assay after 48 hrs; format: functional, cell-based; conditions: Rattus norvegicus; outline: as §4
L1210 [32] = assay: Antiproliferative activity against L1210 cells by XTT assay after 48 hrs; format: functional, cell-based; conditions: Mus musculus, L1210, 48 h; outline: as §4
L1210 [33] = assay: Antiproliferative activity against L1210 VCR cells by XTT assay after 48 hrs; format: functional, cell-based; conditions: Mus musculus, L1210, 48 h; outline: as §4
P388 [34] = assay: Antiproliferative activity against P388 cells by XTT assay after 48 hrs; format: functional, cell-based; conditions: Mus musculus, P388, 48 h; outline: as §4
P388 [35] = assay: Antiproliferative activity against P388 ADR cells by XTT assay after 48 hrs; format: functional, cell-based; conditions: Mus musculus, P388, 48 h; outline: as §4
Mus musculus [36] = assay: Increase in survival of CD2F1 mouse subcutaneously implanted with P388 cells at 100 mg/kg after 21 days; format: functional; conditions: route intraperitoneal
Mus musculus [37] = assay: Increase in survival of CD2F1 mouse subcutaneously implanted with P388 cells at 50 mg/kg after 21 days; format: functional; conditions: route intraperitoneal
Mus musculus [38] = assay: Increase in survival of CD2F1 mouse subcutaneously implanted with P388 cells at 25 mg/kg after 21 days; format: functional; conditions: route intraperitoneal
[39] = Cell cycle arrest in KB/HeLa cells by accumulation at S phase at 0.1 nM; format: functional, cell-based; conditions: Homo sapiens; outline: as §1
[40] = Cell cycle arrest in KB/HeLa cells by accumulation at S phase at 0.3 nM; format: functional, cell-based; conditions: Homo sapiens; outline: as §1
[41] = Cell cycle arrest in KB/HeLa cells by accumulation at S phase at 1 nM; format: functional, cell-based; conditions: Homo sapiens; outline: as §1
[42] = Cell cycle arrest in KB/HeLa cells by accumulation at S phase at 3.16 nM; format: functional, cell-based; conditions: Homo sapiens; outline: as §1
[43] = Cell cycle arrest in KB/HeLa cells by accumulation at S phase at 10 nM; format: functional, cell-based; conditions: Homo sapiens; outline: as §1
cells = conditions: Rattus norvegicus, LT12, 48 h

## COc1cc(/C=C2/c3ccccc3C(=O)c3ccsc32)cc(OC)c1O
[1]
  Activity: 26%
[2]
  Activity: 16.2%
[3]
  Activity: 9.8%
[4]
  Activity: 9.7%
[5]
  Activity: 9.1%
[6]
  Activity: 8.4%
[7]
  Activity: 9.2%
[8]
  Activity: 8.8%
[9]
  Activity: 8.6%
[10]
  Activity: 52.2%
[11]
  Activity: 89.5%
[12]
  Activity: 65.8%
[13]
  Activity: 65.6%
[14]
  Activity: 65.7%
[15]
  Activity: 66.3%
[16]
  Activity: 64.8%
[17]
  Activity: 65.4%
[18]
  Activity: 31.7%
[19]
  Activity: 0.8%
K562 [20]
  IC50: 50 nM
[21]
  EC50: 98 nM
K562 [22]
  Activity: 23%
K562 [23]
  Activity: 55%
K562 [24]
  Activity: 72%
Tubulin (Homo sapiens) [25]
  Activity: 0.27 µM
Tubulin (Homo sapiens) [26]
  Activity: inactive
P388 [27]
  Activity: Active
P388 [28]
  Activity: Active
Tubulin
  IC50: 380 nM
[29]
  IC50: 50 nM
SK-OV-3
  IC50: 70 nM
SF-268
  IC50: 70 nM
NCI-H460
  IC50: 50 nM
RKO [30]
  IC50: > 9000 nM
RKO [31]
  IC50: 30 nM
MDR
  IC50: 170 nM
L1210 [32]
  IC50: 340 nM
L1210 [33]
  IC50: 680 nM
P388 [34]
  IC50: 50 nM
P388 [35]
  IC50: 220 nM
Mus musculus [36]
  Activity: 106%
Mus musculus [37]
  Activity: 111%
Mus musculus [38]
  Activity: 83%
[39]
  Activity: 24.6%
[40]
  Activity: 25.3%
[41]
  Activity: 25.9%
[42]
  Activity: 24.5%
[43]
  Activity: 26.5%
cells
  IC50: 130 nM
